# Test results: PMC3770188 (ACS medicinal chemistry letters, 2013)
# Where two headings read alike, the source gives them in different places.
# Tests used:
# spermatogenesis in mice [1] = settings: oral, low levels; cited from earlier work
# spermatogenesis in mice [2] = assay: IV and IP administration, effect on spermatogenesis in mice; type: in vivo, CD1 mice
# Outline: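 Male CD1 mice dosed daily with test compound at 10 mg/kg by IV (for 3, 6 or 7 days; n = 2 for 6 and 7 days) or IP (7 days), against vehicle-only controls. Testes taken […] were sectioned and examined histologically for spermatid alignment and release in tubules. Reversibility was assessed by testis histology 4 weeks post-treatment.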
# RARγ = target: T1, RARγ (Homo sapiens, UniProt P13631); assay: Transactivation competition assay; type: cell-based; settings: HeLa cells, 10^−7M ATRA, increasing concentrations of retinoid, 24 hours
# T1 sequence (P13631 1-454): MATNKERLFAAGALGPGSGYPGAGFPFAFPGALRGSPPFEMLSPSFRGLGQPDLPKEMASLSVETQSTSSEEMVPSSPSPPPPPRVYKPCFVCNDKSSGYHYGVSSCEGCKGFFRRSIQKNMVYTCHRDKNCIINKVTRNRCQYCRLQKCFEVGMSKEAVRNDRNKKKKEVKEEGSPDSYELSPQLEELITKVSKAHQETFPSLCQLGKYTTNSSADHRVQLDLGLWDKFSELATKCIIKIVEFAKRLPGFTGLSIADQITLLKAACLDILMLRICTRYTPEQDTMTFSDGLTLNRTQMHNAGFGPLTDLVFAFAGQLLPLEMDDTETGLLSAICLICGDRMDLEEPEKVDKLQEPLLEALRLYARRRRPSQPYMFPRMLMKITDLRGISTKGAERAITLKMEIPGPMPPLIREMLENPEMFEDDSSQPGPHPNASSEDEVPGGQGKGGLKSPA
# Outline: (§1)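 HeLa cells were cotransfected with receptor/CAT reporter constructs plus a constant β-galactosidase plasmid as internal control. Cells were incubated with submaximal ATRA (10–7 M) plus increasing concentrations of test compound, and CAT expression was measured after 24 h. Dilution medium without retinoid served as vehicle control and ATRA as positive control.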
# RARβ = target: T2, RARβ (Homo sapiens, UniProt P10826); assay: Transactivation competition assay; type: cell-based; settings: HeLa cells, 10^−7M ATRA, increasing concentrations of retinoid, 24 hours
# T2 sequence (P10826 1-455): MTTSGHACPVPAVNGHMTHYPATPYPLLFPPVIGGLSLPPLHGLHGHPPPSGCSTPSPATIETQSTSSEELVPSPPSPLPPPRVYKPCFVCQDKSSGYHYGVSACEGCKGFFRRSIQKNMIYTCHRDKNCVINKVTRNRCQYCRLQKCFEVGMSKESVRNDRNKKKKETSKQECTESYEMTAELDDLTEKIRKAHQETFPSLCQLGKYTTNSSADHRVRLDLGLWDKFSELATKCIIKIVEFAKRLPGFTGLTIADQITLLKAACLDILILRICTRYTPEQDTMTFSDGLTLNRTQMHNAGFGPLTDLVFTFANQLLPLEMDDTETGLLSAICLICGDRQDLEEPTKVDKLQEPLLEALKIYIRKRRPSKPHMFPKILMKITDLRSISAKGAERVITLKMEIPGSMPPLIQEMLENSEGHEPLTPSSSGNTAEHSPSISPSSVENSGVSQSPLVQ
# Outline: as §1
# spermatogenesis in mice [3] = assay: Oral administration, effect on spermatogenesis in mice; type: in vivo, CD1 mice; settings: for Morphology of caudal epididymides: oral 10 mg/kg for 7 days; for Morphology of caudal epididymides / Epididymal sperm motility: 1-month post-treatment; for Testicular weight compared with control: oral 2 and 10 mg/kg for 7 days, mean±SD of five mice; for Effect on spermatogenesis (testis morphology): oral 2.0 and 10 mg/kg for 7 days, one-month after dosing; for Epididymal sperm motility: oral, 7 days
# Outline: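 Male CD1 mice received test compound by oral gavage daily at 2 or 10 mg/kg for 7 days; controls got vehicle alone for 7 days. Body weight was monitored throughout. One month post-treatment, testes were collected and weighed (mean ± SD, five mice per regimen; […] Student's t-test vs age-matched controls). Testes and epididymides were sectioned for histology with tubule staging.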
# RARs [4] = settings: concomitantly transfected RARs; cited from earlier work
# RARs [5] = assay: Transactivation assay; type: cell-based; settings: concomitantly transfected RARs
"Competition of ATRA-induced CAT expression, RARγ (RARγ)","Competition of ATRA-induced CAT expression, RARβ (RARβ)",Structure (SMILES),Effect on spermatogenesis in mice (spermatogenesis in mice [1]),Side-effects in mice (spermatogenesis in mice [1]),"Effect on spermatid alignment and sperm release (spermatogenesis in mice [2]; IV 10 mg/kg for 6 and 7 days, one-day post-treatment)","Effect on spermatogenesis 4-weeks post-treatment (reversibility) (spermatogenesis in mice [2]; IV, 4-weeks post-treatment)",Morphology of caudal epididymides (spermatogenesis in mice [3]),Testicular weight compared with control (spermatogenesis in mice [3]),Effect on spermatogenesis (testis morphology) (spermatogenesis in mice [3]),Epididymal sperm motility (spermatogenesis in mice [3]),Induction of RARE-CAT reporter expression by compound alone (RARs [4]),Induction of RARE-CAT reporter expression by compound alone (RARs [5])
,,CC1(C)CC=C(c2ccccc2)c2cc(/C=C/c3ccc(C(=O)O)cc3)ccc21 [compound 1],inhibited spermatogenesis,without any observable side-effects,,,,,,,,
minimal activity,minimal activity,Cc1ccc(C2=CCC(C)(C)c3ccc(C(=O)Nc4ccc(C(=O)O)cc4)cc32)cc1 [compound 2],,,Acute disruptive effects,No effect on spermatogenesis,appeared normal,No significant differences,no effect on spermatogenesis,normal motility,"did not, by themselves, induce reporter expression",
minimal activity,minimal activity,CC1(C)CC=C(c2cnc3ccccc3c2)c2cc(C(=O)Nc3ccc(C(=O)O)cc3)ccc21 [compound 3],,,,,appeared normal,No significant differences,no effect on spermatogenesis,normal motility,,"did not, by themselves, induce reporter expression"
